What was measured:
RAW264.7 [1] = assay: Inhibition of NO production in mouse RAW264.7 cells at 10 uM after 24 hrs by ELISA; assay type: functional, cell-based; conditions: in the assay text read “by Griess assay” for “by ELISA”
How it was run: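 RAW264.7 cells cultured with inhibitors for 24 h. NO2- accumulation in medium taken as NO output: supernatant mixed 1:1 with Griess reagent (1% sulfanilamide, 0.1% naphthylethylenediamine dihydrochloride, 2% phosphoric acid), 10 min at room temperature, absorbance at 540 nm against a NaNO2 standard curve. Single concentration 10 μM. Means of three experiments.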

[2] = molecular target: Matrix metalloproteinase-9 (Homo sapiens, UniProt P14780); assay: Inhibition of human recombinant MMP9
How it was run: (§1)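 Recombinant human MMP-2 or MMP-9 catalytic domain with fluorogenic quenched peptide Mca-Pro-Leu-Gly-Leu-Dpa-Ala-Arg-NH2. Cleavage releases Mca. Fluorescence read at excitation 324, emission 420, and the rate of emission change is taken as enzyme activity. IC50 values are means of three experiments.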

[3] = molecular target: 72 kDa type IV collagenase (Homo sapiens, UniProt P08253); assay: Inhibition of human recombinant MMP2; how it was run: as §1
[4] = molecular target: Disintegrin and metalloproteinase domain-containing protein 17 (Homo sapiens, UniProt P78536); assay: Inhibition of human TACE
RAW264.7 [5] = assay: Inhibition of TNFalpha production in mouse RAW264.7 cells after 24 hrs by ELISA; assay type: functional, cell-based; conditions: RAW264.7, 24 h
How it was run: (§2)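 RAW264.7 cells cultured with inhibitors for 24 h. Secreted TNF-α in culture supernatant quantified by ELISA following the kit instructions. IC50 values are means of three experiments; line 3 is the single-concentration 10 μM result.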

RAW264.7 [6] = assay: Inhibition of TNFalpha production in mouse RAW264.7 cells at 10 uM after 24 hrs by ELISA; assay type: functional, cell-based; how it was run: as §2

Matrix metalloproteinase-9, sequence (P14780 whole entry, the tested form may be a part): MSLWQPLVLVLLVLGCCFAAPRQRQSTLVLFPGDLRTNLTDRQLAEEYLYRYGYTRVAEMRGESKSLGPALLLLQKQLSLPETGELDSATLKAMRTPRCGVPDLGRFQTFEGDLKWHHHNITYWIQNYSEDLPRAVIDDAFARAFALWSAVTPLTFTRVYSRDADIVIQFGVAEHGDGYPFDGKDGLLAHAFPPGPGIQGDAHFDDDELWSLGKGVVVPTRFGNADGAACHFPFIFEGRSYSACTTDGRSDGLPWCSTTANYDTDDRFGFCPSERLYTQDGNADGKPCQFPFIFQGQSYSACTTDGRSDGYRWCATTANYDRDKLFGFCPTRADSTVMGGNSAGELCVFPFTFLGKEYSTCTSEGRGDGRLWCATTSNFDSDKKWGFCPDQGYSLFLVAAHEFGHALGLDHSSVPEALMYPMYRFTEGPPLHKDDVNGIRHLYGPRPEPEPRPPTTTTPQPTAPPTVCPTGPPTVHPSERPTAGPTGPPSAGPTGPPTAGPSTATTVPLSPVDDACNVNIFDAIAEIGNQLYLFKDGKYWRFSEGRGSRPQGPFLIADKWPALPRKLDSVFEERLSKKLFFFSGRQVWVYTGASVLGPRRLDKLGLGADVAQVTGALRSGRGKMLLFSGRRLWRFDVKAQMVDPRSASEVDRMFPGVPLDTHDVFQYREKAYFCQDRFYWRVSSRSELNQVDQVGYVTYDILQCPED
72 kDa type IV collagenase, sequence (P08253 whole entry, the tested form may be a part): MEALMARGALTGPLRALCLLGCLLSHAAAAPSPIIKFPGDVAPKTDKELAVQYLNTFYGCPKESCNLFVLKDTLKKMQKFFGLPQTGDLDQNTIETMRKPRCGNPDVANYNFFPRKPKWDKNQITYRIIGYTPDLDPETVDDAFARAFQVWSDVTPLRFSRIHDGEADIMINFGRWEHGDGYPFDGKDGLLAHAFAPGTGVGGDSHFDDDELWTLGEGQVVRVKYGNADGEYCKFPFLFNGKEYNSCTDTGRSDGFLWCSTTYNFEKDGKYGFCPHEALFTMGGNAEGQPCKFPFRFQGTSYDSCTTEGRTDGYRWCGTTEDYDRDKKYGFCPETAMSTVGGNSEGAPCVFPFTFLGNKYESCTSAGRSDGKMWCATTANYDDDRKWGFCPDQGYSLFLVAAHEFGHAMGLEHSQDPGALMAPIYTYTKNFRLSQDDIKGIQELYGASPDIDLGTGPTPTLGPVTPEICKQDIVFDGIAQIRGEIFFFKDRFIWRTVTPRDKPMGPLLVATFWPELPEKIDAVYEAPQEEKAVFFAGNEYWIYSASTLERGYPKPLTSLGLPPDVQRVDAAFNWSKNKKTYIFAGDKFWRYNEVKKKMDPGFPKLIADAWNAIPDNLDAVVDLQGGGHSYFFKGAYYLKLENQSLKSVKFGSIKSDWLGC
Disintegrin and metalloproteinase domain-containing protein 17, sequence (P78536 whole entry, the tested form may be a part): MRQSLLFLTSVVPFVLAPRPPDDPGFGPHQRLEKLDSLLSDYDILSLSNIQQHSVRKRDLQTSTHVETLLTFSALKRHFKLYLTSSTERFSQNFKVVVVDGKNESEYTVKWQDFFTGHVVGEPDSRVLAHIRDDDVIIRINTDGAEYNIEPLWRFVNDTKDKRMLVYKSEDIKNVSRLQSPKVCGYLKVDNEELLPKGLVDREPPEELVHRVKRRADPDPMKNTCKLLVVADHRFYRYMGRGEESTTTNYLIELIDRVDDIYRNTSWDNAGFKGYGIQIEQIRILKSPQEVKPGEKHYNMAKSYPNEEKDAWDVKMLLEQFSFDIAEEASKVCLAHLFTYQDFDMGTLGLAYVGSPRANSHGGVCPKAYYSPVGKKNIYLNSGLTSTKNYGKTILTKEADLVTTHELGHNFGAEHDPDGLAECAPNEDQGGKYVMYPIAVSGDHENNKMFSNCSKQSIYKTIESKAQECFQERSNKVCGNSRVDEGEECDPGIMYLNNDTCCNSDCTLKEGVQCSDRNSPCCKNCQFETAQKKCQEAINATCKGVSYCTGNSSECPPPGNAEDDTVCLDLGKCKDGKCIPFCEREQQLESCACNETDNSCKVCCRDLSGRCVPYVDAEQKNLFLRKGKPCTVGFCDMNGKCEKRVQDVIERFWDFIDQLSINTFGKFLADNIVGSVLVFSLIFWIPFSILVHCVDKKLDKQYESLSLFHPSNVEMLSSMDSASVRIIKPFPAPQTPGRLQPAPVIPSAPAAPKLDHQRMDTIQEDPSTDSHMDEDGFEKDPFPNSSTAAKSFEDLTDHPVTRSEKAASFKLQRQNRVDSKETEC

| Structure (SMILES) | IC50 (RAW264.7 [1]) | IC50 [2] [nM] | IC50 [3] [nM] | IC50 [4] [nM] | IC50 (RAW264.7 [5]) [nM] | IC50 (RAW264.7 [6]) |
| --- | --- | --- | --- | --- | --- | --- |
| C/C=C/C=C\C=C1\C=C(CCC(=O)NO)C(=O)OC1 | Not Active | 23 | 6 | 28 | 8800 | – |
| O=C(CCc1cc2ccccc2oc1=O)NO | Not Active | 1410 | 200 | 150 | 5640 | – |
| Cc1ccc2oc(=O)c(CC(Cc3ccccc3)C(=O)NO)cc2c1 (configuration not stated) | Not Active | – | – | 5 | 540 | – |
| Cc1ccc2oc(=O)c(CCC(=O)NO)cc2c1 | Not Active | 3050 | 230 | 60 | 1300 | – |
| Cc1ccc2oc(=O)c(CC(C)C(=O)NO)cc2c1 (configuration not stated) | Not Active | > 10000 | 1040 | 3 | 320 | – |
| COc1ccc2oc(=O)c(CC(C)C(=O)NO)cc2c1 (configuration not stated) | Not Active | – | – | 36 | 220 | – |
| O=C(CCc1cc2cc(Cl)ccc2oc1=O)NO | Not Active | 16400 | 1470 | 550 | 25600 | – |
| O=C(CCc1cc2cc(Br)ccc2oc1=O)NO | Not Active | 24500 | 860 | 840 | 13000 | – |
| C=CCC(Cc1cc2cc(C)ccc2oc1=O)C(=O)NO (configuration not stated) | Not Active | – | – | 30 | 520 | – |
| CC(C)(C)c1ccc2oc(=O)c(CCC(=O)NO)cc2c1 | Not Active | – | – | 12400 | – | Not Active |
| COc1ccc2oc(=O)c(CCC(=O)NO)cc2c1 | Not Active | 5660 | 590 | 110 | 2210 | – |

From ChEMBL document CHEMBL1140764, “Chromen-based TNF-alpha converting enzyme (TACE) inhibitors: design, synthesis, and biological evaluation” (Bioorg Med Chem, 2008)
